Measured values published in ChEMBL document CHEMBL2062497, “Syntheses and in vitro evaluation of decalinvesamicol analogues as potential imaging probes for vesicular acetylcholine transporter (VAChT)” (Bioorg Med Chem, 2012).

How the values were obtained:
[1] = Displacement of [3H]DTG from sigma2 receptor in Sprague-Dawley rat liver membrane after 90 mins by liquid scintillation counting in presence of pentazocine; assay type: cell membranes
How it was run: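 Sigma-2 assay: rat liver membranes (male Sprague-Dawley) with [3H]DTG (Kd 22.3 nM) plus pentazocine to mask sigma-1. Displacers at 1.0×10^-10–10^-5 M in 50 mM Tris-HCl pH 7.8, quadruplicate. Incubated 37 °C for 90 min, then filtered and scintillation counted. Three independent experiments; Ki via IC50/(1 + C/Kd).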

[2] = target: T1, Vesicular acetylcholine transporter (Rattus norvegicus, UniProt Q62666); assay: Displacement of [125I]O-iodo-trans-decalinvesamicol from VAChT in Sprague-Dawley rat cerebral membrane after 1 hr by gamma counting
T1 sequence (Q62666 whole entry): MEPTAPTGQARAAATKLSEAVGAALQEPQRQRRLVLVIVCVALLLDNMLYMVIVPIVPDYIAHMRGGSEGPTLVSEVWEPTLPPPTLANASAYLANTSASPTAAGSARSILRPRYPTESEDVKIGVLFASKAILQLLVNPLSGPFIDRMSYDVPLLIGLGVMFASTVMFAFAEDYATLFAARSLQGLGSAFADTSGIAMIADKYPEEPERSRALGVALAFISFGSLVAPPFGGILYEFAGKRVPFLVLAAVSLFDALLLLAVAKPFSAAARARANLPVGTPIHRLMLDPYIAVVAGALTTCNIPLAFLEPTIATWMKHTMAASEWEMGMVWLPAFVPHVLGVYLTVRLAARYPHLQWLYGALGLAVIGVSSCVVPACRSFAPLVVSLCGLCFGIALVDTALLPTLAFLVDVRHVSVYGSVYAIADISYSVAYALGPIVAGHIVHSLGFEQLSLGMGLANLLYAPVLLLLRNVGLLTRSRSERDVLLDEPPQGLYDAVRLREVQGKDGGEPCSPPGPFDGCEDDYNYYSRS
How it was run: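 Male Sprague-Dawley cerebral membranes were incubated with 5 nM radioiodinated tracer and each ligand at 10^-10–10^-5 M in 50 mM Tris-HCl pH 7.8, quadruplicate. Nonspecific binding was taken with excess unlabelled ligand. Incubation was 37 °C for 1 h, then ice quench, PEI-soaked filter harvest and gamma counting.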

[3] = target: Sigma non-opioid intracellular receptor 1 (Rattus norvegicus, UniProt Q9R0C9); assay: Displacement of (+)-[3H]pentazocine from sigma1 receptor in Sprague-Dawley rat cerebral membrane after 90 mins by liquid scintillation counting
[4] = target: T1, Vesicular acetylcholine transporter; assay: Displacement of (-)-[3H]vesamicol from VAChT in Sprague-Dawley rat cerebral membrane after 60 mins by liquid scintillation counting in presence of DTG
[5] = target: T1, Vesicular acetylcholine transporter; assay: Binding affinity to VAChT in Sprague-Dawley rat cerebral membrane after 1 hr by gamma counting in presence of haloperidol
How it was run: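 Saturation binding of [¹²⁵I]-labelled radioligand (0.1–10 nM) to cerebral membranes from male 8-week Sprague-Dawley rats (sucrose homogenate, differential centrifugation), with 100 nM haloperidol masking σ receptors. Incubated in 50 mM Tris–HCl pH 7.8 for 1 h at 37 °C, in quadruplicate. Filtered and washed, then gamma counted. Specific binding is total minus nonspecific; Kd and Bmax come from the saturation curve and Scatchard plot.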

[6] = tested on: Brain; assay: Drug uptake in Sprague-Dawley rat brain at 185 kBq, iv at 10 mins by gamma counting; assay type: ADME, organism-based; conditions: in vivo
How it was run: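 Male Sprague-Dawley rats (8 weeks, 250–300 g, n = 4) got radioiodinated tracer, 185 kBq, by tail-vein injection. Sacrificed at 10 min. Whole brains were weighed and gamma counted, expressed as %ID/g.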

[7] = n-octanol-water partition coefficient, log P at 0.51 MBq after 5 mins by gamma counting; assay type: physicochemical
How it was run: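 Tracer (0.51 MBq) partitioned between n-octanol and 0.1 M phosphate buffer pH 7.4 (n = 4). Vortexed 5 min at room temperature, then centrifuged 10 min at 2000g. Four samples per layer were gamma counted. logP = log10(octanol/aqueous radioactivity). Three independent experiments.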

[8] = target: T1, Vesicular acetylcholine transporter; assay: Binding affinity to VAChT in rat cerebral membrane; assay type: cell membranes

Chain of Sigma non-opioid intracellular receptor 1 (Q9R0C9 whole entry): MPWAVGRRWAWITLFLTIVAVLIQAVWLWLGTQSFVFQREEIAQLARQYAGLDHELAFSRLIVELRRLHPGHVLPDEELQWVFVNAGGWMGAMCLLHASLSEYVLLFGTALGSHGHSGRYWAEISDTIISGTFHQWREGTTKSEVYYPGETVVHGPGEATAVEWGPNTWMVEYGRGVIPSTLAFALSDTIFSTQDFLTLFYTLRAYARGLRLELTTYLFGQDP

Compound | Ki [1] [nM] | Ki [2] [nM] | also measured
Cc1ccccc1NC(=N)Nc1ccccc1C [DITOLYLGUANIDINE] | 31.7 | 1130 | 
OC1C[C@@H]2CCCC[C@H]2CC1N1CCC(c2ccccc2Br)CC1 (relative stereo) | 138 | 9.3 | Ki [3]: 151 nM; Ki [4]: 13.8 nM
O=C(c1ccc(F)cc1)C1CCN(CCn2c(=O)[nH]c3ccccc3c2=O)CC1 [KETANSERIN] |  | > 10000 | 
O=C(CCCN1CCC(O)(c2ccc(Cl)cc2)CC1)c1ccc(F)cc1 [HALOPERIDOL] | 51.6 |  | 
OC1C[C@@H]2CCCC[C@H]2CC1N1CCC(c2ccccc2[125I])CC1 (relative stereo) |  |  | Kd [5]: 1.73 nM; Drug uptake [6]: 0.45 % ID/g; logP at 5 min [7]: 2.46
OC1C[C@@H]2CCCC[C@H]2CC1N1CCC(c2ccccc2)CC1 (relative stereo) | 68.3 |  | Ki [3]: 74.1 nM
O[C@@H]1CCCCC1N1CCC(c2ccccc2[125I])CC1 (some centres not stated) |  |  | Kd [8]: 17.4 nM
NC[C@H](O)c1ccc(O)c(O)c1 [NOREPINEPHRINE] |  | > 10000 | 
CC(C)=CCN1CC[C@]2(C)c3cc(O)ccc3C[C@H]1[C@H]2C [(+)-PENTAZOCINE] |  | > 10000 | 
OC1CCCCC1N1CCC(c2ccccc2)CC1 (configuration not stated) | 86.7 |  | 
O=C(CCCN1CCC2(CC1)C(=O)NCN2c1ccccc1)c1ccc(F)cc1 [SPIPERONE] |  | 1030 | 
OC1C[C@@H]2CCCC[C@H]2CC1N1CCC(c2ccccc2I)CC1 (relative stereo) | 119 | 28.6 | Ki [3]: 242 nM; Ki [4]: 20.5 nM
